# Screening data from PubChem.
# Sampled rows, rich in hits. Any-hit rate of the full collection: about 3.5%.
# MrgX1 antag – blocks BAM8-22 activation of human MrgX1 receptor. Q96LB2. MRGX1-HEK293 calcium flux, Fluo-4, BAM8-22 antagonism; active compounds read low. B-score at 10 µM. hit rate 1.3% among 310,000. AID 588676;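 active = calcium-response B-score plate-corrected more than 3 library SD below zero, starting fluorescence within 5 deviations, no agonist response on first addition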;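 note: peak minus trough fluorescence over baseline after final BAM8-22 challenge near maximal dose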
# RGS4 inh – inhibitors of human RGS4 | P49798 | HEK293 M3R/RGS4 inducible, Fluo-4 calcium flux; active compounds read high; triggered by carbachol at its EC20 | B-score at 10 µM | hit rate 0.45% among 310,000;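 active = B-score, a plate-corrected calcium signal, over three deviations above library mean, with baseline fluorescence within five deviations of library mean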;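 note: RGS4 expression induced by doxycycline in cells with stable M3 receptor; B-score is computed from the integrated fluorescence ratio over baseline after carbachol; higher B-score means a larger calcium signal and so more RGS4 inhibition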
# Target sequence (P49798 whole entry, looked up): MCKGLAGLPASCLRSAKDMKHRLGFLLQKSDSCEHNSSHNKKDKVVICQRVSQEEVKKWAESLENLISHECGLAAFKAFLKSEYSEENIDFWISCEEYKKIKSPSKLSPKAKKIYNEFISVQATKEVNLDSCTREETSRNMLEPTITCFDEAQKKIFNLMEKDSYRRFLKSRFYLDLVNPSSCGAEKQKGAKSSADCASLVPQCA
# MrgX1 ag – agonists of human MrgX1 receptor | AID 588627 | hit rate 0.44% among 310,000 | MrgX1-HEK293 cells, Fluo-4 calcium fluorescence, agonist mode; active compounds read high | B-score at 10 µM;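 active = calcium response B-score plate-corrected fluorescence ratio at least 3 library SD, with starting fluorescence B-score inside 5 SD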
#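 System – MrgX1-expressing HEK293 cells · Incubation – cells plated overnight, dye loaded 0.5 h 37 °C, 0.5 h room temperature · Technique – kinetic Fluo-4 NW fluorescence of intracellular calcium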
# MrgX1 PAM – human MrgX1 positive allosteric modulation, primary screen. Q96LB2. MrgX1-HEK293, Fluo-4 calcium flux, FDSS; active compounds read high. B-score at 10 µM. hit rate 0.63% among 310,000. AID 588675;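 active = plate-corrected calcium response at least 3 library SD above typical, normal starting fluorescence, not activating the receptor alone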;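 note: compound read alongside a low EC10 to EC30 dose of BAM8-22 agonist; peak minus trough fluorescence over baseline measured at the second addition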
# RGS4 act – RGS4 potentiation or activation | HEK293 M3R/inducible RGS4, carbachol calcium flux Fluo4; active compounds read low | B-score at 10 µM | hit rate 0.92% among 310,000;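 active = B-score of the integrated calcium signal more than 4 SD below the library mean, with starting fluorescence not abnormally high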;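 note: negative B-score means reduced calcium response which marks RGS4 activation or potentiation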
#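 Reagent: ECmax carbachol challenge; Test system: M3R-expressing HEK293 line, RGS4 induced by doxycycline; Schedule: overnight RGS4 induction, 30 min dye load 37 °C, 20 min compound RT; Detection: calcium dye Fluo4 fluorescence; Read-out: Agonist-evoked peak-minus-minimum fluorescence over baseline, integrated ratio, B score.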
# Active calls of the source: *; i = inactive; / = no result given; ! = not active in a repeat.
SMILES,MrgX1 antag,RGS4 inh,MrgX1 ag,MrgX1 PAM,RGS4 act
CCOc1ccc2nc(NCCNC(=O)C(C)C)c(C)cc2c1,i,i,i,i,-7.41*
CC1CCCN(C(=O)COC(=O)c2ccc3[nH]c4c(c3c2)CCCC4)C1 (stereo not drawn),i,i,i,i,i
COC(=O)c1ccc(/C=N/OCC(=O)NCc2ccc(F)cc2)cc1,-5.36*,i,i,i,i
CCN(CC)CCOC(=O)c1ccccc1Br,i,i,i,i,i
C=CCSc1nc2ccccc2n1C(=O)/C=C/c1cc(OC)c(OC)c(OC)c1,i,i,i,i,i
O=C(O)CSc1nnnn1-c1ccccc1,i,i,i,i,i
O=C(CSCC(=O)N1CCCCC1)Nc1nc(-c2cccs2)cs1,i,i,i,i,i
CN1/C(=C\C(=S)NC(=O)c2cccc(Br)c2)C(C)(C)c2ccccc21,i,i,i,i,i
CCCN1C(=O)/C(=C/c2c(NCCCOC(C)C)nc3c(C)cccn3c2=O)SC1=S,-10.4*,i,i,i,i
CCCC1(C)Nc2ccccc2-c2nc3ccccc3n21 (stereo not drawn),i,i,i,i,i
CCCN(CC(=O)Nc1ccccc1C)C(=O)c1ccc(C)c(S(=O)(=O)N2CCCCC2)c1,-5.45*,i,i,i,i
NCCCC(=O)N1c2ccccc2Sc2ccccc21,i,i,i,i,-7.03*
CCOC(=O)c1cnc(Nc2nc3ccccc3o2)nc1CSc1ncccn1,-5.63*,i,i,i,i
Cc1cccc(N2CCN(S(=O)(=O)c3c(C)nc4scc(C)n4c3=O)CC2)c1C,i,i,i,i,i
C=CCNC(=O)c1ccccc1NC(=O)C1COc2ccccc2O1 (stereo not drawn),i,i,i,i,i
COc1cc(OC)cc(-c2nnc(SCC(=O)N(C(C)C)C(C)C)o2)c1,i,i,i,i,i
Cc1ccc(N=C(NO)c2nonc2N)c(C)c1,i,i,i,i,i
CCOC(=O)Cn1cc(C(=O)c2ccco2)c2ccccc21,i,i,i,i,i
COc1cccc(NCc2cc(=O)oc3cc(C)c(C(C)C)cc23)c1,i,i,i,i,i
COc1ccc(NC(=O)Nc2ccc3c(c2)CCC3)cc1,i,i,i,i,i
Cc1cccn2c(=O)c(/C=C(\C#N)S(=O)(=O)c3ccccc3)c(N3CCN(Cc4ccccc4)CC3)nc12,i,i,i,i,-7.22*
CCOc1ccc(-n2nc3c(=O)n(CCN4CCCCC4)nc(C)c3c2C)cc1,i,i,i,i,-8.51*
CCN(CC(=O)NCc1ccc(Cl)cc1)C(=O)COc1ccc(Cl)cc1Br,i,i,i,i,i
COc1ccc(/C=N/NC(=O)NC23CC4CC(CC(C4)C2)C3)c(OC)c1,i,i,i,6.95*,i
O=C(CCCN1C(=O)/C(=C/c2cccs2)SC1=S)Nc1cccnc1,-5.56*,i,i,i,i
SMILES,MrgX1 antag,RGS4 inh,MrgX1 ag,MrgX1 PAM,RGS4 act
Cc1csc(SCC(=O)NC(C)C2CC3CCC2C3)n1 (stereo not drawn),i,i,i,i,i
O=C(N/N=C/c1cc(Br)c(Br)o1)c1cccnc1,-6*,i,i,i,i
COCCNC(=O)C(c1ccc(C)cc1)N(C(=O)C(=O)NC1CCCC1)c1ccc2c(c1)OCCO2 (stereo not drawn),i,i,i,i,i
COc1cccc(C(=O)N/N=C2\SCC(=O)N2Cc2ccc3c(c2)OCO3)c1,-5.64*,i,i,i,i
Cc1cc(C)n(CC(O)Cn2c3ccccc3c3ccccc32)n1 (stereo not drawn),i,i,i,i,i
CCN(CC)CCOC(=O)c1ccc(NC(=O)CCCN2C(=O)/C(=C\c3cccs3)SC2=S)cc1,i,i,i,i,-7.59*
